This is an account of results in paper PMC7873610 (European Journal of Medicinal Chemistry, 2021).

One may read the IC50 as the concentration that inhibits the measured activity by half.

Structures are written as SMILES. Read-outs that look alike come from different tables or passages of the source.

One assay deals with MGC-803. As to the kind of experiment: MTS cytotoxicity assay, MGC-803. The assay is classed as cell-based. As to conditions: Homo sapiens, MGC-803, 72 h, read-out: Cytotoxicity IC50 ± SEM, MGC-803. A digest of the protocol: (§1)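 HeLa, MGC-803 and SW480 cells were maintained in DMEM with 10% FBS at 37 °C and 5% CO2. Each line was plated at 5∗10^3 cells/well in 100 μL and treated with test compound for 72 h. MTS solution was added and incubated 3 more h at 37 °C, then absorbance was measured at 490 nm. Assays were run in triplicate with triplicate wells; IC50 was obtained by curve fitting.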
(In general: Tetrazolium assays rely on reduction of a dye to a coloured formazan, in cell work by metabolically active cells.)

For assay [1], the system named is HeLa. Description: MTS cytotoxicity assay, HeLa. It is filed as cell-based. As to conditions: Homo sapiens, 72 h, read-out: Cytotoxicity IC50 ± SEM, Hela, MTS, 72 h. A digest of the protocol:
as §1

A further assay concerns SW480. Description: MTS cytotoxicity assay, SW480. The assay is classed as cell-based. The following applies: Homo sapiens, SW480, 72 h, read-out: Cytotoxicity IC50 ± SEM, SW480. A digest of the protocol: as §1
The test system of the next assay is THP-1. As to the kind of experiment: MTS cytotoxicity assay, THP-1. It is filed as cell-based. The following applies: Homo sapiens, THP-1, 72 h, read-out: Cytotoxicity IC50 ± SEM, THP-1. The method, boiled down:
(§2)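 RPMI8226, THP-1 and Ramos cells were grown in RPMI 1640 with 10% FBS at 37 °C and 5% CO2. Cells were seeded in 100 μL at 1∗104/well (RPMI8226) or 5∗104/well (THP-1, Ramos) and exposed to test compound for 72 h. MTS was then added for 3 h at 37 °C, and OD was read at 490 nm. Triplicate experiments, triplicate wells each; IC50 from curve fitting.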

In the next assay the test system is Ramos (RA 1). As to the kind of experiment: MTS cytotoxicity assay, Ramos. It is filed as cell-based. The following applies: Homo sapiens, 72 h, read-out: Cytotoxicity IC50 ± SEM, Ramos (RA 1). The method, boiled down:
as §2

A further assay concerns RPMI8226. Description: MTS cytotoxicity assay, RPMI8226. The assay is classed as cell-based. As to conditions: Homo sapiens, RPMI-8226, 72 h, read-out: Cytotoxicity IC50 ± SEM, RPMI8226. A digest of the protocol:
as §2

The target of assay [2] is β5 catalytic subunit (chymotrypsin-like activity) (Homo sapiens, UniProt P20618+P28074). As to the kind of experiment: Proteasome-Glo cell-based chymotrypsin-like. The following applies: CT-L; for fold increase in inhibitory activity than compounds with unsubstituted phenyl: vs 30, 29 and BSc2189.
Assay [3] has as its system HeLa. The following applies: read-out: IC50 in HeLa cells, previously published value; cited from earlier work.
The subject of assay [4] is chymotrypsin-like subunit. The following applies: cited from earlier work.

As for `CC(=O)c1ccc(-c2ccc(C(=O)N[C@@H](CC(C)C)C(=O)N[C@@H](CC(C)C)C(=O)N[C@@H](CC(C)C)C(=O)C(=O)Nc3cccc(C(C)=O)c3)o2)cc1` [Compound 46, 5-(4-acetylphenyl)-N-((S)-1-(((S)-1-(((S)-1-((3-acetylphenyl)amino)-5-methyl-1,2-dioxohexan-3-yl)amino)-4-methyl-1-oxopentan-2-yl)amino)-4-methyl-1-oxopentan-2-yl)furan-2-carboxamide], the IC50 in the assay with MGC-803 stood at 79 ± 12.6 nM; in the assay on HeLa [1] it was 260 ± 4.34 nM; in the assay on SW480 it was 79.3 ± 1.87 nM; with THP-1, 94.4 ± 1.45 nM; with Ramos (RA 1) it was 26.13 ± 0.18 nM; in the assay with RPMI8226, 38.1 ± 1.19 nM.

Turning to `CC(C)C[C@H](NC(=O)OCc1ccccc1)C(=O)N[C@@H](Cc1c[nH]c2ccccc12)C(=O)N[C@@H](CC(C)C)C(=O)C(=O)Nc1cccc2ccccc12` [Compound 37, ((S)-1-(((S)-3-(1H-indol-3-yl)-1-(((S)-5-methyl-1-(naphthalen-1-ylamino)-1,2-dioxohexan-3-yl)amino)-1-oxopropan-2-yl)amino)-4-methyl-1-oxopentan-2-yl) carbamic acid benzyl ester], the “fold decrease in inhibitory potency over 29” value in [2] (1-naphthyl vs unsubstituted phenyl head group) is given as 2 fold.

In the case of `CC(C)C[C@H](NC(=O)OCc1ccccc1)C(=O)N[C@@H](Cc1c[nH]c2ccccc12)C(=O)N[C@@H](CC(C)C)C(=O)C(=O)Nc1cccc(S(C)(=O)=O)c1` [Compound 36, ((S)-1-(((S)-3-(1H-indol-3-yl)-1-(((S)-5-methyl-1-((3-(methylsulfonyl)phenyl)amino)-1,2-dioxohexan-3-yl)amino)-1-oxopropan-2-yl)amino)-4-methyl-1-oxopentan-2-yl)carbamic acid benzyl ester], the “fold increase in inhibitory activity than compounds with unsubstituted phenyl” value in [2] is recorded as 1.5–4 fold.

In the case of `COc1ccc(C[C@H](NC(=O)[C@H](C)NC(=O)CN2CCOCC2)C(=O)N[C@@H](Cc2ccccc2)C(=O)[C@@]2(C)CO2)cc1` [ONX-0914, reference compound], the results for the IC50 with HeLa [1] and in the assay with THP-1 were 590 nM and 202 nM, respectively.

`CC(=O)c1cccc(NC(=O)C(=O)[C@H](CC(C)C)NC(=O)[C@H](Cc2ccccc2)NC(=O)[C@H](CC(C)C)NC(=O)OCc2ccccc2)c1` [Compound 34, ((S)-1-(((S)-1-(((S)-1-((3-acetylphenyl)amino)-5-methyl-1,2-dioxohexan-3-yl)amino)-1-oxo-3-phenylpropan-2-yl)amino)-4-methyl-1-oxopentan-2-yl)carbamic acid benzyl ester]: in assay [2], the “fold increase in inhibitory activity than compounds with unsubstituted phenyl” value was 1.5–4 fold.

For the compound `CC(C)C[C@H](NC(=O)OCc1ccccc1)C(=O)N[C@@H](CC(C)C)C(=O)N[C@@H](CC(C)C)C(=O)C(=O)Nc1ccccc1` [BSc2189], the IC50 in the assay on HeLa [3] was 254 nM.

Turning to `CC(C)C[C@H](NC(=O)[C@H](Cc1ccccc1)NC(=O)[C@H](CC1CCCCC1)NC(=O)OCc1ccccc1)C(=O)C(=O)Nc1ccccc1` [Compound 31, ((2S)-3-cyclohexyl-1-(((2S)-1-((5-methyl-1,2-dioxo-1-(phenylamino)hexan-3-yl)amino)-1-oxo-3-phenylpropan-2-yl)amino)-1-oxopropan-2-yl)carbamic acid benzyl ester], in assay [2] (vs 28 with Ala at P3), the “fold increase in potency relative to analog 28” value is 3 fold. Moreover, the “fold reduced activity compared with 30” value in assay [2] (vs 30 with Leu at P3) is around 3 fold.

For `COc1cccc(NC(=O)C(=O)[C@H](CC(C)C)NC(=O)[C@H](CC(C)C)NC(=O)[C@H](CC(C)C)NC(=O)c2ccc(-c3ccc(C(C)=O)cc3)o2)c1` [Compound 47, N-((S)-1-(((S)-1-(((S)-1-((3-methoxyphenyl)amino)-5-methyl-1,2-dioxohexan-3-yl)amino)-4-methyl-1-oxopentan-2-yl)amino)-4-methyl-1-oxopentan-2-yl)5-(4-acetylphenyl)-furan-2-carboxamide], the IC50 is 85.4 ± 6.73 nM in the assay with MGC-803; 239 ± 3.28 nM with HeLa [1]; 74.5 ± 3.13 nM with SW480; 97.9 ± 2.79 nM in the assay on THP-1; 38.3 ± 3.04 nM in the assay on Ramos (RA 1); 43.4 ± 1.04 nM in the assay with RPMI8226.

Regarding `CC(C)C[C@H](NC(=O)OCc1ccccc1)C(=O)N[C@@H](CC(C)C)C(=O)N[C@@H](CC(C)C)C(=O)C(=O)Nc1ccccc1-c1ccccc1` [Compound 41, ((S)-1-(((S)-1-(((S)-1-([1,1′-biphenyl]-2-ylamino)-5-methyl-1,2-dioxohexan-3-yl)amino)-4-methyl-1-oxopentan-2-yl)amino)-4-methyl-1-oxopentan-2-yl)carbamic acid benzyl ester], the “fold reduced inhibitory activity” value in [2] (phenyl in ortho position of head group phenyl) is “up to 150 fold”.

With `CC(=O)c1cccc(NC(=O)C(=O)[C@H](CC(C)C)NC(=O)[C@H](CC(C)C)NC(=O)[C@H](CC(C)C)NC(=O)OCc2ccccc2)c1` [Compound 38, ((S)-1-(((S)-1-(((S)-1-((3-acetylphenyl)amino)-5-methyl-1,2-dioxohexan-3-yl)amino)-4-methyl-1-oxopentan-2-yl)amino)-4-methyl-1-oxopentan-2-yl) carbamic acid benzyl ester], the “fold increase in inhibitory activity than compounds with unsubstituted phenyl” value in assay [2] is 1.5–4 fold.

Consider `CC(=O)c1cccc(NC(=O)C(=O)[C@H](CC(C)C)NC(=O)[C@H](Cc2c[nH]c3ccccc23)NC(=O)[C@H](CC(C)C)NC(=O)OCc2ccccc2)c1` [Compound 35, ((S)-1-(((S)-1-(((S)-1-((3-acetylphenyl)amino)-5-methyl-1,2-dioxohexan-3-yl)amino)-3-(1H-indol-3-yl)-1-oxopropan-2-yl)amino)-4-methyl-1-oxopentan-2-yl)carbamic acid benzyl ester], for which, in [2], the “fold increase in inhibitory activity than compounds with unsubstituted phenyl” value is 1.5–4 fold.

With `Cc1ccc(NC(=O)C(=O)C(CC(C)C)NC(=O)C(CC(C)C)NC(=O)C(CC(C)C)NC(=O)OCc2ccccc2)c(C)c1` (stereo not drawn) [BSc4999], the “fold more potent than BSc2189” value in assay [4] was “about 2 fold”.
